Source: ChEMBL document CHEMBL2346606, “Inhibitors of the TAM subfamily of tyrosine kinases: synthesis and biological evaluation” (Eur J Med Chem, 2013)

Tests used:
MCF7 = assay: Growth inhibition of human MCF7 cells at 10 uM after 72 hrs by […] assay relative to control; type: functional; details: MCF7, 72 h, read-out: GI
Procedure, shortened: (§1)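 HT29, MCF7 and PC-3 cells were grown in RPMI, plated, and treated 24 h later with compound in DMSO at 10^-5 M (DMSO controls, 1% final). After 72 h exposure, MTS reagent was added for 3 h at 37 °C and absorbance read at 490 nm. Proliferation inhibition = [1 − OD treated/OD control] × 100, triplicate experiments.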

HT-29 = assay: Growth inhibition of human HT-29 cells at 10 uM after 72 hrs by […] assay relative to control; type: functional; details: HT-29, 72 h, read-out: GI; procedure, shortened: as §1
PC-3 = assay: Growth inhibition of human PC3 cells at 10 uM after 72 hrs by […] assay relative to control; type: functional; details: PC-3, 72 h, read-out: GI; procedure, shortened: as §1
[1] = Growth inhibition of African green monkey Vero cells at 10 uM after 72 hrs by […] assay relative to control; type: cell-based; details: chlorocebus sabaeus, read-out: GI
Procedure, shortened: (§2)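 KB and Vero cells were grown in D-MEM with 10% FCS and antibiotics under 5% CO2, plated, then dosed 24 h later at 10^-5 M from DMSO (controls 1% DMSO). After 72 h, MTS was added for 3 h at 37 °C and A490 read. Inhibition = (1 − OD treated/OD control) × 100, in triplicate.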

KB = assay: Growth inhibition of human KB cells at 10 uM after 72 hrs by […] relative to control; type: functional; details: read-out: GI; procedure, shortened: as §2

O=C(Nc1cccc(-c2nc3c(Nc4ccccc4)ncnc3[nH]2)c1)c1ccccc1F
< 10%: inhibition of growth at 10 µM (MCF7) | inhibition of growth at 10 µM (HT-29) | inhibition of growth at 10 µM (PC-3) | inhibition at 72 h, 10 µM [1] | inhibition of growth at 10 µM (KB)

O=C(Nc1ccc(Nc2ncnc3[nH]cnc23)c(F)c1)c1ccccc1F
< 10%: inhibition of growth at 10 µM (MCF7) | inhibition of growth at 10 µM (HT-29) | inhibition of growth at 10 µM (PC-3) | inhibition at 72 h, 10 µM [1] | inhibition of growth at 10 µM (KB)

O=C(Nc1ccc(Nc2ncnc3[nH]cnc23)c(F)c1)c1cccn(-c2cccc(F)c2)c1=O
< 10%: inhibition of growth at 10 µM (MCF7) | inhibition of growth at 10 µM (HT-29) | inhibition of growth at 10 µM (PC-3) | inhibition at 72 h, 10 µM [1] | inhibition of growth at 10 µM (KB)

COc1ncccc1C(=O)Nc1cccc(-c2nc3c(Nc4ccc(F)cc4)ncnc3[nH]2)c1
< 10%: inhibition of growth at 10 µM (MCF7) | inhibition of growth at 10 µM (HT-29) | inhibition of growth at 10 µM (PC-3) | inhibition at 72 h, 10 µM [1] | inhibition of growth at 10 µM (KB)

O=C(Nc1ccc(Nc2ncnc3[nH]cnc23)c(F)c1)c1cccnc1F
< 10%: inhibition of growth at 10 µM (MCF7) | inhibition of growth at 10 µM (HT-29) | inhibition of growth at 10 µM (PC-3) | inhibition at 72 h, 10 µM [1] | inhibition of growth at 10 µM (KB)

O=C(Nc1ccc(Nc2ncnc3[nH]cnc23)c(F)c1)c1cccn(-c2cccc(C(F)(F)F)c2)c1=O
< 10%: inhibition of growth at 10 µM (MCF7) | inhibition of growth at 10 µM (HT-29) | inhibition of growth at 10 µM (PC-3) | inhibition at 72 h, 10 µM [1] | inhibition of growth at 10 µM (KB)

O=C(Nc1cccc(-c2nc3c(Nc4cccc(C(F)(F)F)c4)ncnc3[nH]2)c1)c1ccccc1F
< 10%: inhibition of growth at 10 µM (MCF7) | inhibition of growth at 10 µM (HT-29) | inhibition of growth at 10 µM (PC-3) | inhibition at 72 h, 10 µM [1] | inhibition of growth at 10 µM (KB)

O=C(Nc1ccc(Nc2ncnc3[nH]cnc23)cc1)c1cccn(-c2cccc(C(F)(F)F)c2)c1=O
< 10%: inhibition of growth at 10 µM (MCF7) | inhibition of growth at 10 µM (HT-29) | inhibition of growth at 10 µM (PC-3) | inhibition at 72 h, 10 µM [1] | inhibition of growth at 10 µM (KB)

COc1ncccc1C(=O)Nc1cccc(-c2nc3c(Nc4cccc(F)c4)ncnc3[nH]2)c1
< 10%: inhibition of growth at 10 µM (MCF7) | inhibition of growth at 10 µM (HT-29) | inhibition of growth at 10 µM (PC-3) | inhibition at 72 h, 10 µM [1] | inhibition of growth at 10 µM (KB)

COc1ncccc1C(=O)Nc1cccc(-c2nc3c(Nc4ccccc4)ncnc3[nH]2)c1
< 10%: inhibition of growth at 10 µM (MCF7) | inhibition of growth at 10 µM (HT-29) | inhibition of growth at 10 µM (PC-3) | inhibition at 72 h, 10 µM [1] | inhibition of growth at 10 µM (KB)

O=C(Nc1cccc(-c2ncnc3[nH]cnc23)c1)c1cccnc1F
< 10%: inhibition of growth at 10 µM (MCF7) | inhibition of growth at 10 µM (HT-29) | inhibition of growth at 10 µM (PC-3) | inhibition at 72 h, 10 µM [1] | inhibition of growth at 10 µM (KB)

COc1ncccc1C(=O)Nc1ccc(Nc2ncnc3[nH]cnc23)c(F)c1
< 10%: inhibition of growth at 10 µM (MCF7) | inhibition of growth at 10 µM (HT-29) | inhibition of growth at 10 µM (PC-3) | inhibition at 72 h, 10 µM [1] | inhibition of growth at 10 µM (KB)

COc1ccccc1C(=O)Nc1cccc(-c2nc3c(Nc4ccccc4)ncnc3[nH]2)c1
< 10%: inhibition of growth at 10 µM (MCF7) | inhibition of growth at 10 µM (HT-29) | inhibition of growth at 10 µM (PC-3) | inhibition at 72 h, 10 µM [1] | inhibition of growth at 10 µM (KB)

COc1ncccc1C(=O)Nc1ccc(Nc2ncnc3[nH]cnc23)cc1
< 10%: inhibition of growth at 10 µM (MCF7) | inhibition of growth at 10 µM (HT-29) | inhibition of growth at 10 µM (PC-3) | inhibition at 72 h, 10 µM [1] | inhibition of growth at 10 µM (KB)

O=C(Nc1ccc(Nc2ncnc3[nH]cnc23)cc1)c1ccccc1F
< 10%: inhibition of growth at 10 µM (MCF7) | inhibition of growth at 10 µM (HT-29) | inhibition of growth at 10 µM (PC-3) | inhibition at 72 h, 10 µM [1] | inhibition of growth at 10 µM (KB)

Cc1cc(C(=O)Nc2ccc(Nc3ncnc4[nH]cnc34)c(F)c2)ccc1Br
< 10%: inhibition of growth at 10 µM (MCF7) | inhibition of growth at 10 µM (HT-29) | inhibition of growth at 10 µM (PC-3) | inhibition at 72 h, 10 µM [1] | inhibition of growth at 10 µM (KB)
